The values below come from publication PMC3658146 (Clinical cancer research : an official journal of the …, 2013).

Series [1] can be described thus: Urinary recovery of IPdR and metabolites after a single oral dose of IPdR. The series is classed as in vivo, human (patients with advanced malignancies). The settings on record: patients receiving 2400 mg of IPdR. In a few lines:
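Urine was collected pre-dose and then at each void over 24 h, with volumes recorded and aliquots stored at −80°C. Samples underwent liquid–liquid extraction and LC–MS/MS for IPdR, IdUrd, IP and IUra, with BrdUrd and BrUra as internal standards. Calibration covered 0.1–50 μM in patient pre-dose urine. Samples above 50 μM were diluted 1:10 and reanalyzed. The quantitation limit was 0.1 μM for IPdR and IdUrd and 0.25 μM for IP and IUra.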

The nature of series [2]: Plasma pharmacokinetics after a single oral dose of IPdR. It is filed as in vivo, human (patients with advanced malignancies). The method in brief: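 Patients received a single oral dose of 150, 300, 600, 1200 or 2400 mg, with one patient per level and 6 at 2400 mg. Blood was drawn pre-dose and at 5, 15, 30 min and 1, 2, 4, 10, 24 h, and plasma was kept at −80°C. After solvent deproteinization, IPdR, IdUrd, IP and IUra were measured by C18 LC–MS/MS. BrdUrd and BrUra served as internal standards, with calibration at 0.1–50 μM in control plasma.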

Series [3] relates to dihydropyrimidine dehydrogenase. Particulars: stated without reference; cited from earlier work.
For the next series, the system named is anaplastic astrocytoma. The settings on record: patients with anaplastic astrocytoma, radiation combined with IdUrd; cited from earlier work.
Another series concerns tumor. The settings on record: c.i.v. IdUrd; cited from earlier work.
For a further series, the system named is ovarian cancer. The settings on record: patients with ovarian cancer, intraperitoneal IdUrd; cited from earlier work.
For series [4] the following is noted: clinical, reason for c.i.v. infusion; cited from earlier work.
Series [5] is described as follows: Safety assessment for 14 days after a single oral dose of IPdR. It is filed as in vivo, human (patients with advanced malignancies). The settings on record: single oral dose 150-2400 mg, 10 patients, 14 days follow-up. In a few lines: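 After a single oral dose on day 1 (150–2400 mg), patients were followed for 14 days. Complete blood counts with differential and serum chemistries were done at baseline, day 2 and day 14, with grading by CTCAE v4.0. Significant toxicity was defined as a drug-related event within 14 days at grade ≥2 non-hematologic (excluding correctable electrolytes), grade ≥2 thrombocytopenia, or grade ≥3 anemia/leucopenia/neutropenia. Each next patient enrolled only after the prior one completed 2 weeks.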

For series [6] the following is noted: rats, for 28 days; cited from earlier work.
For series [7] the following is noted: athymic mice, ≤ 1500 mg/kg/day for 6 to 14 days; cited from earlier work.
For series [8] the following is noted: mice, oral IPdR, sustained for at least 6 hours; cited from earlier work.
The conditions of series [9]: rats, oral IPdR, sustained for at least 6 hours; cited from earlier work.

“And” between values parts separate entries of the source, which are not always exact repeats. Equal values may be shown once. Read-outs that look alike come from different tables or passages of the source.

Take `O=c1ncc(I)c[nH]1` [IP, 5-iodo-2-pyrimidinone]: the “detection in urine samples” value in [1] is recorded as “detectable”.

For the molecule `O=c1[nH]cc(I)c(=O)[nH]1` [IUra, 5-iodouracil], the concentration at 10 hours in [2] (human, plasma, oral, 2400 mg) is about 100000 nM. Moreover, the AUC is 1 µM·h in series [2] (human, plasma, po, 150 mg); 4.5 µM·h in series [2] (human, plasma, po, 300 mg); 17.2 µM·h in [2] (human, plasma, po, 600 mg); 103 µM·h in [2] (human, plasma, po, 1200 mg); 1060 µM·h in [2] (human, plasma, po, 2400 mg). Further, the Cmax in series [2] (human, plasma, po, 150 mg) was 200 nM; in series [2] (human, plasma, po, 300 mg), 800 nM; in series [2] (human, plasma, po, 600 mg), 4500 nM; in series [2] (human, plasma, po, 1200 mg) it was 34200 nM; in [2] (human, plasma, po, 2400 mg), 133000 nM. In series [2] (single oral IPdR 2400 mg), the “time of peak IUra plasma level post IPdR administration” value was 3.3 ± 1.0 hours and 3.3 (± 1.0) hours. For the same molecule, the “detection in urine samples” value in series [1] is listed as “detectable”. For the same molecule, the “share of the metabolites measured in urine” value in [1] (24 hours) is recorded as 90 ± 13%. Moreover, in [3], the “effect on the enzyme dihydropyrimidine dehydrogenase” value is “inhibits”.

`O=c1[nH]c(=O)n([C@H]2C[C@H](O)[C@@H](CO)O2)cc1I` [IdUrd, 5-iodo-2′-deoxyuridine, reference compound]: the area under the curve (AUC) in series [2] (human, plasma, po, 150 mg) came to 1.7 µM·h; in series [2] (human, plasma, po, 300 mg) it was 0.3 µM·h; in [2] (human, plasma, po, 600 mg) it was 3.2 µM·h; in series [2] (human, plasma, po, 1200 mg) it was 4.7 µM·h; in [2] (human, plasma, po, 2400 mg), 12.2 µM·h. In addition, the Cmax in [2] (human, plasma, po, 150 mg) is 800 nM; in series [2] (human, plasma, po, 300 mg), 300 nM; in series [2] (human, plasma, po, 600 mg), 1800 nM; in series [2] (human, plasma, po, 1200 mg) it was 2100 nM; in series [2] (human, plasma, po, 2400 mg), 4000 nM. Further, the half-life was 1.5 h in series [2] (human, plasma, po, 2400 mg) and “in the order of minutes” in series [4]. In addition, in series [2] (single oral IPdR 2400 mg, 6 patients, mean ± SD), the “time of peak IdUrd plasma level after IPdR administration” value was 1.67 ± 1.21 h. Moreover, the “detection in urine samples” value in series [1] is given as “detectable”. In addition, the median survival in the series on anaplastic astrocytoma is reported as 3.2 years. In the series with anaplastic astrocytoma, the “patients surviving at 5 years” value is 33%. In the series with tumor, the “patients with tumor shrinkage” value is on record as 6 out of 11. Moreover, the effect on ascites result in the series on ovarian cancer was “disappearance of ascites”.

Consider `O=c1ncc(I)cn1[C@H]1C[C@H](O)[C@@H](CO)O1` [IPdR, 5-iodo-2-pyrimidinone-2′-deoxyribose], for which the “IPdR AUC” value in series [2] (plasma, single oral IPdR 150 mg, one patient) is 3.4 μM-hr; in series [2] (plasma, single oral IPdR 600 mg, one patient), 8.3 μM-hr; in series [2] (plasma, single oral IPdR 1200 mg, one patient) it was 0.7 μM-hr; in series [2] (plasma, single oral IPdR 2400 mg, mean of 6 patients) it was 15.6 μM-hr. Further, the Cmax in [2] (read-out: IPdR Cmax, plasma, single oral IPdR 150 mg, one patient) came out at 600 nM; in [2] (read-out: IPdR Cmax, plasma, single oral IPdR 600 mg, one patient) it was 930 nM; in [2] (read-out: IPdR Cmax, plasma, single oral IPdR 1200 mg, one patient), 950 nM; in [2] (read-out: IPdR Cmax, plasma, single oral IPdR 2400 mg, mean of 6 patients), 4300 nM. Further, the “dose recovered in urine over 24 hours” value in series [1] (IPdR and metabolites) is reported as “Twelve”. Besides, the “detection in urine samples” value in series [1] was “detectable”. Also, the drug-related adverse events result in series [5] is “no drug-related adverse events”. In addition, the “tolerable dose for repeat dose studies” value in series [6] is recorded as 2000 mg/kg/day. The “toxicities after daily oral doses” value in series [7] was “no significant toxicities”. For the same molecule, the “plasma concentrations of IPdR” value in [8] and in [9] was over 100000 nM throughout.

A word on the AUC: it is the area under the concentration-time curve, a measure of exposure. The low end stands for less exposure, the high end for more exposure. Broadly, the Cmax is the highest concentration seen after dosing. Broadly, the half-life is the time needed for the level to fall by half in the phase considered.
